Data set [1] in a line: Aqueous solubility of the compound. The class given is physicochemical. In short, it runs like this:
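Aqueous solubility measured at pH 2.3, 6.1, 7.3 and 8.5, in µg/mL.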

Data set [2] deals with Human immunodeficiency virus type 1 integrase (Human immunodeficiency virus 1, UniProt Q7ZJM1). The data set can be described thus: Inhibition of HIV1 integrase strand transfer activity.

Bounds are passed on as bounds.

Human immunodeficiency virus type 1 integrase, sequence (Q7ZJM1 whole entry): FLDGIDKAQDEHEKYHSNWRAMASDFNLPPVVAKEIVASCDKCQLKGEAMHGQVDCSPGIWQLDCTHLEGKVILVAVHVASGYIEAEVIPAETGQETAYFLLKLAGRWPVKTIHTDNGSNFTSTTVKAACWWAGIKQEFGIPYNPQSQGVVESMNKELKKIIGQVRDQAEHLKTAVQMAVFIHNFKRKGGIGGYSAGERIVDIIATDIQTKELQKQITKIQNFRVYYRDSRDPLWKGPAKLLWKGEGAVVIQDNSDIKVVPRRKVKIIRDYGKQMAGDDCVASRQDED

One may read the solubility as how much of the substance goes into solution per volume. A high value points to a readily soluble substance. By IC50 is commonly meant the concentration that inhibits the measured activity by half. A higher IC50 goes with weaker potency in that assay. Compound `CN(C)S(=O)(=O)c1cc(F)ccc1CNC(=O)c1nc2n(c(=O)c1O)CCCC21CCCC1` had a solubility in data set [1] not above 5 µg/mL. The compound further yielded an IC50 in data set [2] of 6 nM.
